From article PMC8209782 (Bioorganic & medicinal chemistry, 2020) come the findings set out here.

One experiment deals with other kallikreins. Briefly: Protease panel assay. The experiment is classed as biochemical, human. Particulars: up to 10 μM. In short, it runs like this:
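Human kallikreins in a 23-protease panel run by a contract lab, with enzyme conditions tabulated in the supplement. […] Fluorogenic AMC peptide substrates; fluorescence increase followed as a time course. The initial linear slope (signal/min) was used to derive IC50.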

The target in another experiment is T1, HNE (Homo sapiens, UniProt P08246).
T1 sequence (P08246 30-267): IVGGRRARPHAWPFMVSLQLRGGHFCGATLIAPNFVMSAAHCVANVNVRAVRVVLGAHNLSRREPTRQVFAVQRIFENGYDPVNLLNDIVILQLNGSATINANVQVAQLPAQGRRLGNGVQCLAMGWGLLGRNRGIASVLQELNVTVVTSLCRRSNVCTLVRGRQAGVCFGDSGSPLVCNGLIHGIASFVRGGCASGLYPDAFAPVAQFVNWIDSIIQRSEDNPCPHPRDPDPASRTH
Briefly: In vitro HNE enzyme assay with pNa substrate. It counts as biochemical.

Consider `C/C=C1\NC(=O)[C@@H](NC(=O)[C@@H](NC(=O)[C@H](C)NC(=O)C/C(C)=C/Cl)[C@@H](C)CC)[C@@H](C)OC(=O)[C@H](C(C)C)NC(=O)[C@H](Cc2ccc(O)cc2)N(C)C(=O)[C@H](Cc2ccccc2)N2C(=O)[C@H](CC[C@H]2O)NC1=O` [Tutuilamide A], for which the “effect on other kallikreins (selectivity profiling)” value in the experiment on other kallikreins is “without affecting”. In addition, the “fold less active than lyngbyastatin 7 against HNE” value on HNE came to 1.5 fold.
